Published values of several laboratories.
Protocols differ between the studies behind these lines.
Target: Protein kinase C delta type (PRKCD, Homo sapiens, UniProt Q05655)

Compound | effect on | action | method | tested at | endpoint | result
CO[C@@H](C)c1c(Nc2ccc([C@@H](N(C)C(=O)C3CCS(=O)(=O)CC3)C(F)(F)F)cc2)cnc2cc(Cl)nn12 | cell-free assay | – | competition with immobilised ligand | 1 µM | remaining binding | 90%
O=C1NC(=O)c2cc(Nc3ccc(F)cc3)c(Nc3ccc(F)cc3)cc21 | cell-free assay | – | – | 0.5 µM | remaining signal | 98.2%
CC(C)(O)[C@H]1CC[C@H](Nc2ccc3ncc(-c4cccc(C(F)(F)F)c4)n3n2)CC1 | enzyme activity | inhibitor | – | 1 µM | remaining activity | 84.2%
Cn1c2ccccc2c2c3c(c4c5ccccc5n(CCC#N)c4c21)CNC3=O | cell-free assay | – | – | 0.5 µM | remaining signal | 41.9%
CNC(=O)c1cc(Oc2ccc(NC(=O)Nc3ccc(Cl)c(C(F)(F)F)c3)cc2)ccn1 | enzyme activity | inhibitor | – | 10 µM | inhibition | -6%
COc1cc(Cl)c(C(=O)N[C@@H](CN[C@H]2CC[C@@H](N)CC2)Cc2ccc(C#N)cc2)cc1-c1ccc(CN[C@H](C)c2ccc(C)cc2)o1 | enzyme activity | inhibitor | – | 1 µM | remaining activity | 100%
Nc1c(C(=O)NCc2ccc(C(=O)NCCCC3CCCCC3)cc2)cnn1-c1ccccc1 | cell-free assay | – | competition with immobilised ligand | 0.1 µM | remaining binding | 88%
C[C@@H](N)[C@H]1CC[C@H](C(=O)Nc2ccncc2)CC1 | enzyme activity | inhibitor | TR-FRET | 10 µM | inhibition | 82.5%
N#Cc1ccc(Nc2ccc3[nH]c(=O)[nH]c3c2)c(Cl)c1 | cell-free assay | – | competition with immobilised ligand | 1 µM | remaining binding | 100%
CCCOc1ccc(OC)c(F)c1C(=O)c1ccc(C(=O)N[C@@H]2CNC[C@H]2NC(=O)c2ccc3[nH]ncc3c2)cc1 | enzyme activity | inhibitor | – | 0.75 µM | remaining activity | 68%
CNCc1ccccc1-c1csc([C@@H](C)Nc2nc(C)nc3cc(OC)c(OC)cc23)c1 | cell-free assay | – | competition with immobilised ligand | 1 µM | remaining binding | 98%
CCN(CC)c1ccc(C2=NNC(=O)CC2C)cc1[N+](=O)[O-] (stereo not shown) | enzyme activity | inhibitor | – | 10 µM | remaining activity | 85%
CC(C)(C)c1nc2c(s1)c1nc(N)ncc1c1ccc(NS(=O)(=O)c3c(F)cccc3F)c(F)c12 | enzyme activity | inhibitor | radiometric | 1 µM | remaining activity | 100%
CCC(=O)N[C@H]1CC[C@@H](C(=O)N(C)c2ccc(-c3nc4ccccc4o3)cc2)C1 | cell-free assay | – | competition with immobilised ligand | 1 µM | remaining binding | 100%
Nc1ncnc2occ(-c3ccc(NC(=O)Nc4cc(C(F)(F)F)ccc4F)cc3)c12 | cell-free assay | – | – | 20 µM | remaining signal | 14%
Cc1ccc(C(=O)NCc2ccsc2)cc1C#Cc1cn(C(C)C)c2ncnc(N)c12 | enzyme activity | inhibitor | – | 1 µM | activity vs control | 90%
CC(=O)Nc1c(C(C)=O)c(=O)n(C)c2nc(-c3ccc(Cl)cc3Cl)c(-c3ccc(Cl)cc3)cc12 | cell-free assay | – | competition with immobilised ligand | 1 µM | remaining binding | 100%
COc1cc2ncnc(Nc3ccc(Oc4ccccc4)c(C)c3C)c2cc1OC | enzyme activity | inhibitor | – | 1 µM | inhibition | 23%
Oc1ccc(-c2nc(-c3ccncc3)c(-c3ccc(F)cc3)[nH]2)cc1 | cell-free assay | – | – | 0.5 µM | remaining signal | 99.3%
Cn1cncc1C1=CN(c2ncnc3[nH]cnc23)CCS1 | enzyme activity | inhibitor | radiometric | 50 nM | inhibition | 12.6%
FC(F)(F)c1ccc2c(c1)nc(-c1cccnc1)n2C1CC1 | cell-free assay | – | competition with immobilised ligand | 1 µM | remaining binding | 100%
Cn1cnc(Br)c1C1=CN(c2ncnc3[nH]cnc23)CCS1 | enzyme activity | inhibitor | radiometric | 2 µM | inhibition | 93.4%
Cc1sc(C(=O)NC2COC2)cc1-n1cc(NC(=O)Nc2c(F)cccc2Cl)cn1 | enzyme activity | inhibitor | – | 10 µM | remaining activity | 98%
N#CCCc1ccc2c(c1)-c1[nH]c3ccc([N+](=O)[O-])cc3c1CC(=O)N2 | cell-free assay | – | – | 0.5 µM | remaining signal | 74.9%
COCCOc1nc(-c2ccc(Cl)nc2)nc2c1CN(C(=O)c1ncn3ccccc13)CC2 | cell-free assay | – | competition with immobilised ligand | 0.1 µM | remaining binding | 100%
